Laboratory results published in ChEMBL document CHEMBL1687755, “PER-6, an extended-spectrum beta-lactamase from Aeromonas allosaccharophila” (Antimicrob Agents Chemother, 2010).
In brackets after ≈: the same amount, converted by molar mass.

Columns and labels:
[1] = tested on: Aeromonas allosaccharophila; experiment: Antimicrobial activity against Aeromonas allosaccharophila AL-1 expressing beta-lactamase PER6 by agar dilution method; type: functional
How it was run: (§1)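 The test organism was environmental isolate AL-1, recovered from Seine River water on MacConkey agar containing ceftazidime (2 μg/ml). It was identified by API 32GN and 16S rRNA gene sequencing. MICs were determined by agar dilution on Mueller-Hinton agar and interpreted by CLSI guidelines.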

[2] = tested on: Escherichia coli; experiment: Antimicrobial activity against Escherichia coli DH10B harboring recombinant Aeromonas allosaccharophila AL-1 beta-lactamase PER6 by agar dilution method; type: functional; conditions: K-12 DH10B
[3] = tested on: Escherichia coli; experiment: Antimicrobial activity against Escherichia coli DH10B harboring recombinant Aeromonas allosaccharophila AL-1 beta-lactamase PER1 by agar dilution method; type: functional; conditions: K-12 DH10B
[4] = tested on: Escherichia coli; experiment: Antimicrobial activity against Escherichia coli DH10B harboring recombinant Aeromonas allosaccharophila AL-1 beta-lactamase PER2 by agar dilution method; type: functional; conditions: K-12 DH10B
[5] = tested on: Escherichia coli; experiment: Antimicrobial activity against Escherichia coli DH10B by agar dilution method; type: functional; conditions: K-12 DH10B
How it was run: (§2)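 MICs measured by agar dilution on Mueller-Hinton agar plates, the method used for imipenem and imipenem combined with clavulanate; other MICs were obtained by Etest. Results were interpreted according to CLSI guidelines. Test strains were E. coli DH10B recombinants carrying cloned PER-1, PER-2 or PER-6 β-lactamase genes.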

[6] = tested on: Aeromonas allosaccharophila; experiment: Antimicrobial activity against Aeromonas allosaccharophila AL-1 expressing beta-lactamase PER6 by agar dilution method in presence of 4 ug/ml of clavulanic acid; type: functional; how it was run: as §1
[7] = tested on: Escherichia coli; experiment: Antimicrobial activity against Escherichia coli DH10B harboring recombinant Aeromonas allosaccharophila AL-1 beta-lactamase PER6 by agar dilution method in presence of 4 ug/ml of clavulanic acid; type: functional; conditions: K-12 DH10B
[8] = tested on: Escherichia coli; experiment: Antimicrobial activity against Escherichia coli DH10B harboring recombinant Aeromonas allosaccharophila AL-1 beta-lactamase PER1 by agar dilution method in presence of 4 ug/ml of clavulanic acid; type: functional; conditions: K-12 DH10B
[9] = tested on: Escherichia coli; experiment: Antimicrobial activity against Escherichia coli DH10B harboring recombinant Aeromonas allosaccharophila AL-1 beta-lactamase PER2 by agar dilution method in presence of 4 ug/ml of clavulanic acid; type: functional; conditions: K-12 DH10B
[10] = tested on: Escherichia coli; experiment: Antimicrobial activity against Escherichia coli DH10B by agar dilution method in presence of 4 ug/ml of clavulanic acid; type: functional; conditions: K-12 DH10B; how it was run: as §2
[11] = tested on: Aeromonas allosaccharophila; experiment: Ratio of Kcat to Km for Aeromonas allosaccharophila AL-1 beta-lactamase PER2

| SMILES | MIC [1] | MIC [2] | MIC [3] | MIC [4] | MIC [5] | MIC [6] | MIC [7] | MIC [8] | MIC [9] | MIC [10] | kcat/Km [11] |
| --- | --- | --- | --- | --- | --- | --- | --- | --- | --- | --- | --- |
| CC1(C)S[C@@H]2[C@H](NC(=O)[C@H](N)c3ccc(O)cc3)C(=O)N2[C@H]1C(=O)O [AMOXICILLIN] | > 256 µg/mL | > 256 µg/mL | > 256 µg/mL | > 256 µg/mL | 4 µg/mL (≈ 10.9 µM) | 12 µg/mL | 4 µg/mL | 4 µg/mL | 6 µg/mL | 4 µg/mL |  |
| CO[C@@]1(NC(=O)C(C(=O)O)c2ccc(O)cc2)C(=O)N2C(C(=O)O)=C(CSc3nnnn3C)CO[C@@H]21 (stereo partly specified) [MOXALACTAM] | < 0.06 µg/mL | 2 µg/mL | 1 µg/mL | 0.5 µg/mL | 0.12 µg/mL (≈ 0.231 µM) |  |  |  |  |  |  |
| C[C@H]1[C@H](NC(=O)/C(=N\OC(C)(C)C(=O)O)c2csc(N)n2)C(=O)N1S(=O)(=O)O [AZTREONAM] | 1 µg/mL (≈ 2.3 µM) | > 256 µg/mL | > 256 µg/mL | > 256 µg/mL |  |  |  |  |  |  | 120000 M⁻¹ s⁻¹ |
| CC(=O)OCC1=C(C(=O)O)N2C(=O)[C@@H](NC(=O)Cc3cccs3)[C@H]2SC1 [CEPHALOTHIN] | 16 µg/mL (≈ 40.4 µM) | > 256 µg/mL | > 256 µg/mL | > 256 µg/mL | 2 µg/mL (≈ 5.04 µM) |  |  |  |  |  | 670000 M⁻¹ s⁻¹ |
